Values after ≈ are worked out from the molar mass of the structure shown.
How the values were obtained:
[1] = Selectivity index, ratio of CC50 for African green monkey Vero C1008 cells to MIC for Mycobacterium tuberculosis H37Rv; assay type: functional
In short: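 Selectivity index is CC50 from the MTT assay on Vero C1008 cells over MIC against Mtb H37Rv from the twofold-dilution REMA plate method, where MIC was read visually by the blue-to-pink resazurin change.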

[2] = Cytotoxicity against African green monkey Vero C1008 cells after 72 hrs by MTT assay; assay type: cell-based; settings: chlorocebus sabaeus
In short: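 Vero C1008 cells were tested in microtitre plates with an MTT viability read-out, and CC50 values were determined.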

[3] = system: Mycobacterium tuberculosis; assay: Antitubercular activity against Mycobacterium tuberculosis H37Rv assessed as parasite growth inhibition after 7 days by resazurin microtitre assay; assay type: functional; settings: 168 h
In short: (§1)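 Mtb H37Rv was tested by resazurin microtitre assay (REMA) with twofold serial dilutions of compound. MIC was read visually as the lowest concentration preventing the dye's blue-to-pink colour change, since pink indicates growth.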

[4] = system: Mycobacterium tuberculosis; assay: Antitubercular activity against Mycobacterium tuberculosis H37Rv assessed as parasite growth inhibition; assay type: functional; in short: as §1

Structure (SMILES) | Selectivity Index [1] | CC50 at 72 h [2] | MIC [3] | MIC [4]
CCN(CC)CC(O)CN(Cc1ccc(Cl)cc1)Cc1cc2ccccc2nc1OC (centres undefined) | 80.41 | 808 µM | 10.1 µM (≈ 4.44 µg/mL) | 
CCN(CC)CC(O)CN(Cc1ccccc1)Cc1cc2ccccc2nc1OC (centres undefined) | 15.1 | 613 µM | 40.6 µM (≈ 16.6 µg/mL) | 
COc1nc2ccccc2cc1CN(Cc1ccccc1)CC(O)CN1CCCC1 (centres undefined) | 152.86 | 792 µM | 5.18 µM (≈ 2.1 µg/mL) | 
CCN(CC)CC(O)CN(Cc1ccc(OC)cc1)Cc1cc2ccccc2nc1OC (centres undefined) | 9.19 | 727 µM | 79.1 µM (≈ 34.6 µg/mL) | 
COc1nc2ccc(Br)cc2cc1[C@@H](c1ccccc1)[C@@](O)(CCN(C)C)c1cccc2ccccc12 [BEDAQUILINE] |  |  |  | 0.108 µM (≈ 0.06 µg/mL)
NNC(=O)c1ccncc1 [ISONIAZID] | 96 |  | 15.3 µM (≈ 2.1 µg/mL) | 
COc1ccc(CN(Cc2cc3ccccc3nc2OC)CC(O)CN2CCCC2)cc1 (centres undefined) | 35.59 | 664 µM | 18.6 µM (≈ 8.12 µg/mL) | 
COc1nc2ccccc2cc1CN(Cc1ccc(C)cc1)CC(O)CN1CCOCC1 (centres undefined) | 40.4 | 884 µM | 21.9 µM (≈ 9.53 µg/mL) | 
COc1nc2ccccc2cc1CN(Cc1ccc(Cl)cc1)CC(O)CN1CCCC1 (centres undefined) | 160.57 | 898 µM | 5.59 µM (≈ 2.46 µg/mL) | 
CCN(CC)CC(O)CN(Cc1ccc(C)cc1)Cc1cc2ccccc2nc1OC (centres undefined) | 52.21 | 1010 µM | 19.3 µM (≈ 8.14 µg/mL) | 
COc1ccc(CN(Cc2cc3ccccc3nc2OC)CC(O)CN2CCOCC2)cc1 (centres undefined) | 5.86 | 928 µM | 158 µM (≈ 71.5 µg/mL) | 
COc1nc2ccccc2cc1CN(Cc1ccc(C)cc1)CC(O)CN1CCCC1 (centres undefined) | 115.02 | 1110 µM | 9.68 µM (≈ 4.06 µg/mL) | 
COc1nc2ccccc2cc1CN(Cc1ccc(Cl)cc1)CC(O)CN1CCOCC1 (centres undefined) | 52.44 | 1060 µM | 20.2 µM (≈ 9.21 µg/mL) | 
COc1nc2ccccc2cc1CN(Cc1ccccc1)CC(O)CN1CCOCC1 (centres undefined) | 5.69 | 553 µM | 97.1 µM (≈ 40.9 µg/mL) | 
